Reference: ChEMBL document CHEMBL1158182, “Antifungal activity of chalcones: a mechanistic study using various yeast strains” (Eur J Med Chem, 2008)
≈ marks a conversion by molar mass, not a printed value.

Key:
Assay type in all cases: functional
[1] = tested on: Ogataea angusta; assay: Antifungal activity against Hansenula polymorpha CD1 with ade1 leu2 cds1 genotype by agar dilution method
In short: (§1)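 H. polymorpha strains were tested by agar dilution on rich YPD agar at 37 °C. Compound stocks in 96% EtOH were mixed into the medium to give […]. Cells were suspended in water, serially diluted to 10^9, 10^7, 10^5 and 10^3 cells/ml, and applied to the agar with a metal replicator. MIC was read from growth.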

[2] = tested on: Saccharomyces cerevisiae; assay: Antifungal activity against haploid Saccharomyces cerevisiae Sigma 1278b by agar dilution method
In short: (§2)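 S. cerevisiae and K. lactis strains were tested by agar dilution on rich YPD agar at 30 °C. Compound stocks in 96% EtOH were added to the medium to give […]. Cells were suspended in water, serially diluted to 10^9–10^3 cells/ml, and plated with a metal replicator. MIC was read from growth.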

[3] = tested on: Ogataea angusta; assay: Antifungal activity against Hansenula polymorpha M4 with met4 genotype by agar dilution method; in short: as §1
[4] = tested on: Saccharomyces cerevisiae; assay: Antifungal activity against haploid Saccharomyces cerevisiae 2180 by agar dilution method; in short: as §2
[5] = tested on: Ogataea angusta; assay: Antifungal activity against Hansenula polymorpha MC1 with met2 cys1 genotype by agar dilution method; in short: as §1
[6] = tested on: Ogataea angusta; assay: Antifungal activity against Hansenula polymorpha AS1 with arg1 gsh2delta genotype by agar dilution method; in short: as §1
[7] = tested on: Saccharomyces cerevisiae; assay: Antifungal activity against diploid Saccharomyces cerevisiae PV-3 by agar dilution method
In short: (§3)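 MICs by agar dilution on rich YPD medium. Compounds were added from 96% EtOH stocks to give final agar concentrations of 20 to 50 (units as printed in the source). Cells were suspended in water, serially diluted to 10^9, 10^7, 10^5 and 10^3 cells/ml, and spotted onto agar with a metal replicator. Incubation was at 37 °C for H. polymorpha and 30 °C for S. cerevisiae.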

[8] = tested on: Ogataea angusta; assay: Antifungal activity against Hansenula polymorpha 2b with arg1 ade1 leu2 genotype by agar dilution method; in short: as §1
[9] = tested on: Ogataea angusta; assay: Antifungal activity against Hansenula polymorpha CTA1 with leu2 cat1 genotype by agar dilution method; in short: as §3
[10] = tested on: Kluyveromyces lactis; assay: Antifungal activity against Kluyveromyces lactis 1-6A with MATalpha uraA lys arg genotype by agar dilution method; in short: as §2
[11] = tested on: Ogataea angusta; assay: Antifungal activity against Hansenula polymorpha 2a with arg1 leu2 ura3 cys1 genotype by agar dilution method; in short: as §1
[12] = tested on: Saccharomyces cerevisiae; assay: Antifungal activity against haploid Saccharomyces cerevisiae YSH1170 by agar dilution method; in short: as §2
[13] = tested on: Ogataea angusta; assay: Antifungal activity against Hansenula polymorpha CRD2 with leu2 CDR2 genotype by agar dilution method; in short: as §1
[14] = tested on: Saccharomyces cerevisiae; assay: Antifungal activity against haploid Saccharomyces cerevisiae D3C by agar dilution method; in short: as §3
[15] = tested on: Saccharomyces cerevisiae; assay: Antifungal activity against haploid Saccharomyces cerevisiae FY4 by agar dilution method; in short: as §2
[16] = tested on: Saccharomyces cerevisiae; assay: Antifungal activity against diploid Saccharomyces cerevisiae 29a by agar dilution method; in short: as §2
[17] = tested on: Saccharomyces cerevisiae; assay: Antifungal activity against haploid Saccharomyces cerevisiae 1169 by agar dilution method; in short: as §2
[18] = tested on: Ogataea angusta; assay: Antifungal activity against Hansenula polymorpha CD3 with ade1 leu2 cds3 genotype by agar dilution method; in short: as §1
[19] = tested on: Kluyveromyces lactis; assay: Antifungal activity against Kluyveromyces lactis 2-18B with MATalpha metA1 ura3 leu2 genotype by agar dilution method; in short: as §2
[20] = tested on: Ogataea angusta; assay: Antifungal activity against Hansenula polymorpha CD2 with ade1 leu2 cds2 genotype by agar dilution method; in short: as §1
[21] = tested on: Ogataea angusta; assay: Antifungal activity against Hansenula polymorpha R3 with rgh3 genotype by agar dilution method; in short: as §1
[22] = tested on: Ogataea angusta; assay: Antifungal activity against Hansenula polymorpha WT1 with ade1 ura3 genotype by agar dilution method; in short: as §1
[23] = tested on: Saccharomyces cerevisiae; assay: Antifungal activity against diploid Saccharomyces cerevisiae 1a by agar dilution method; in short: as §2
[24] = tested on: Kluyveromyces lactis; assay: Antifungal activity against Kluyveromyces lactis 2-19B with MATalpha ura lys arg genotype by agar dilution method; in short: as §2
[25] = tested on: Ogataea angusta; assay: Antifungal activity against Hansenula polymorpha D22 with arg1/arg1 ade1/ADE1 leu2/leu2 URA3/ura3 CYS1/cys1 genotype by agar dilution method; in short: as §1
[26] = tested on: Saccharomyces cerevisiae; assay: Antifungal activity against haploid Saccharomyces cerevisiae YSH1171 by agar dilution method; in short: as §2
[27] = tested on: Saccharomyces cerevisiae; assay: Antifungal activity against diploid Saccharomyces cerevisiae PV-2 by agar dilution method; in short: as §3
[28] = tested on: Ogataea angusta; assay: Antifungal activity against Hansenula polymorpha M2 with met2 genotype by agar dilution method; in short: as §1
[29] = tested on: Saccharomyces cerevisiae; assay: Antifungal activity against haploid Saccharomyces cerevisiae 1S by agar dilution method; in short: as §2
[30] = tested on: Saccharomyces cerevisiae; assay: Antifungal activity against haploid Saccharomyces cerevisiae 10560-6B by agar dilution method; in short: as §2
[31] = tested on: Ogataea angusta; assay: Antifungal activity against Hansenula polymorpha WT2 with ade1 met6 genotype by agar dilution method; in short: as §1
[32] = tested on: Ogataea angusta; assay: Antifungal activity against Hansenula polymorpha AU05 with ade3 ura3 genotype by agar dilution method; in short: as §1
[33] = tested on: Ogataea angusta; assay: Antifungal activity against Hansenula polymorpha WA1 with ade1 leu2 gsh1 genotype by agar dilution method; in short: as §3

`O=C(/C=C/c1cccc(O)c1)c1ccc(Cl)cc1` gave an MIC [1] of under 20 µg/mL, an MIC [2] of 15 µg/mL (≈ 58 µM) and an MIC [3] of 25 µg/mL (≈ 96.6 µM). For the same compound, the MIC [4] was 16 µg/mL (≈ 61.8 µM), the MIC [5] was under 20 µg/mL and the MIC [6] was under 20 µg/mL. It also gave an MIC [7] of 15 µg/mL (≈ 58 µM), an MIC [8] of 25 µg/mL (≈ 96.6 µM) and an MIC [9] of 25 µg/mL (≈ 96.6 µM). It also gave an MIC [10] of under 20 µg/mL, an MIC [11] of under 20 µg/mL and an MIC [12] of 15 µg/mL (≈ 58 µM). It also gave an MIC [13] of under 20 µg/mL, an MIC [14] of 20 µg/mL (≈ 77.3 µM) and an MIC [15] of 18 µg/mL (≈ 69.6 µM). It also gave an MIC [16] of 25 µg/mL (≈ 96.6 µM), an MIC [17] of 20 µg/mL (≈ 77.3 µM) and an MIC [18] of under 20 µg/mL. The MIC [19] was under 20 µg/mL, the MIC [20] was under 20 µg/mL and the MIC [21] was under 20 µg/mL. It also gave an MIC [22] of 25 µg/mL (≈ 96.6 µM), an MIC [23] of 20 µg/mL (≈ 77.3 µM) and an MIC [24] of under 20 µg/mL. For the same compound, the MIC [25] was under 20 µg/mL, the MIC [26] was 18 µg/mL (≈ 69.6 µM) and the MIC [27] was 18 µg/mL (≈ 69.6 µM). The MIC [28] was 25 µg/mL (≈ 96.6 µM), the MIC [29] was 20 µg/mL (≈ 77.3 µM) and the MIC [30] was 15 µg/mL (≈ 58 µM). It also gave an MIC [31] of under 20 µg/mL and an MIC [32] of 25 µg/mL (≈ 96.6 µM).
`O=C(/C=C/c1ccc(O)cc1)c1ccc(Cl)cc1` gave an MIC [1] of over 40 µg/mL, an MIC [2] of over 40 µg/mL and an MIC [3] of over 40 µg/mL. The MIC [4] was over 40 µg/mL, the MIC [5] was 30 µg/mL (≈ 116 µM) and the MIC [6] was 30 µg/mL (≈ 116 µM). For the same compound, the MIC [7] was 35 µg/mL (≈ 135 µM), the MIC [8] was over 40 µg/mL and the MIC [10] was over 40 µg/mL. It also gave an MIC [11] of 35 µg/mL (≈ 135 µM), an MIC [12] of over 40 µg/mL and an MIC [13] of 40 µg/mL (≈ 155 µM). It also gave an MIC [15] of over 40 µg/mL, an MIC [16] of over 40 µg/mL and an MIC [17] of over 40 µg/mL. It also gave an MIC [18] of over 40 µg/mL, an MIC [33] of 30 µg/mL (≈ 116 µM) and an MIC [19] of 35 µg/mL (≈ 135 µM). It also gave an MIC [20] of over 40 µg/mL, an MIC [21] of 40 µg/mL (≈ 155 µM) and an MIC [22] of over 40 µg/mL. For the same compound, the MIC [23] was 35 µg/mL (≈ 135 µM), the MIC [24] was 35 µg/mL (≈ 135 µM) and the MIC [25] was over 40 µg/mL. The MIC [26] was over 40 µg/mL, the MIC [27] was 35 µg/mL (≈ 135 µM) and the MIC [28] was over 40 µg/mL. It also gave an MIC [29] of over 40 µg/mL, an MIC [30] of over 40 µg/mL and an MIC [31] of over 40 µg/mL. The MIC [32] was over 40 µg/mL.
Work on `COc1ccc(/C=C/C(=O)c2ccccc2)cc1O` yielded an MIC [1] of over 40 µg/mL, an MIC [2] of over 40 µg/mL and an MIC [3] of over 40 µg/mL. The MIC [4] was over 40 µg/mL, the MIC [5] was 30 µg/mL (≈ 118 µM) and the MIC [6] was 30 µg/mL (≈ 118 µM). The MIC [8] was over 40 µg/mL, the MIC [10] was 25 µg/mL (≈ 98.3 µM) and the MIC [11] was 30 µg/mL (≈ 118 µM). It also gave an MIC [12] of 35 µg/mL (≈ 138 µM), an MIC [13] of over 40 µg/mL and an MIC [15] of over 40 µg/mL. For the same compound, the MIC [16] was over 40 µg/mL, the MIC [17] was over 40 µg/mL and the MIC [18] was over 40 µg/mL. For the same compound, the MIC [33] was 30 µg/mL (≈ 118 µM), the MIC [19] was 25 µg/mL (≈ 98.3 µM) and the MIC [20] was over 40 µg/mL. For the same compound, the MIC [21] was over 40 µg/mL, the MIC [22] was over 40 µg/mL and the MIC [23] was over 40 µg/mL. The MIC [24] was 25 µg/mL (≈ 98.3 µM), the MIC [25] was over 40 µg/mL and the MIC [26] was over 40 µg/mL. For the same compound, the MIC [28] was over 40 µg/mL, the MIC [29] was over 40 µg/mL and the MIC [30] was over 40 µg/mL. It also gave an MIC [31] of over 40 µg/mL and an MIC [32] of over 40 µg/mL.
